Reference: ChEMBL document CHEMBL1153353, “Probing of the cis-5-phenyl proline scaffold as a platform for the synthesis of mechanism-based inhibitors of the Staphylococcus aureus sortase SrtA isoform” (Bioorg Med Chem, 2009)
Active and inactive are the calls of the source. The calls are words filed in the database; no cut-off is given here.

biological target: T1, Sortase A (Staphylococcus aureus, UniProt Q9S446); assay: Inhibition of 6-His tagged Staphylococcus aureus recombinant sortase delta N24 expressed in Escherichia coli BL21 (DE3)
T1 sequence (Q9S446 whole entry): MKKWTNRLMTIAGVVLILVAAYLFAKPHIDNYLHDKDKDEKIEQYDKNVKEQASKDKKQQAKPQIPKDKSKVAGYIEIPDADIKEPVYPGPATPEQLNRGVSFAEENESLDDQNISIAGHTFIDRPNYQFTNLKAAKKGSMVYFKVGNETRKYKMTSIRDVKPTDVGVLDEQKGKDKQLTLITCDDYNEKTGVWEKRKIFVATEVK
How it was run: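 N-terminally His6-tagged SrtA lacking residues 1-24, Ni-chelate purified. 1 μM enzyme pre-incubated with inhibitor 30 min at 37°C, then 2 mM Abz-LPETG-Dap(DNP)-NH2 plus 2 mM NH2-Gly5-OH added. Buffer: 300 mM Tris pH 7.5, 150 mM NaCl, 5 mM CaCl2, 0.1% CHAPS, 2% DMSO. Ran 30 min at 37°C, HCl-quenched. Reverse-phase HPLC at 355 nm gave substrate-to-product conversion, relative to uninhibited controls.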

Structure (SMILES) | IC50 [µM]
C=CS(=O)(=O)[C@H]1C[C@@H](C(=O)OC)N[C@H]1c1cccc(F)c1 (racemic) | 1040
COc1cc(/C=C/C(=O)CC(=O)/C=C/c2ccc(O)c(OC)c2)ccc1O [CURCUMIN] | 37.5
O=c1c(O)c(-c2ccc(O)cc2O)oc2cc(O)cc(O)c12 [MORIN] | 37.4
C=CS(=O)(=O)[C@H]1C[C@]2(C(=O)OC)CCC(=O)N2[C@H]1c1ccccc1 (racemic) | 2200
C=CS(=O)(=O)[C@H]1C[C@@](CCC(=O)OC)(C(=O)OC)N[C@H]1c1cccnc1 (racemic) | 1860
C=CS(=O)(=O)[C@H]1C[C@]2(C(=O)OC)CCC(=O)N2[C@H]1c1cccnc1 (racemic) | 2470
C=CS(=O)(=O)[C@H]1C[C@]2(C(=O)OC)CCC(=O)N2[C@H]1c1ccc(OC)c(OC)c1 (racemic) | 2680
C=CS(=O)(=O)[C@H]1C[C@@](CCC(=O)OC)(C(=O)OC)N[C@H]1c1ccc(OC)c(OC)c1 (racemic) | > 5000
CN(C)C(=N)N.O=C(NCCSSCCNC(=O)/C(Cc1ccc(S(=O)(=O)O)c(Br)c1)=N/O)/C(Cc1ccc(O)c(Br)c1)=N/O | 48.3
C=CS(=O)(=O)[C@H]1C[C@@H](C(=O)OC)N[C@H]1c1ccccc1 (racemic) | 850
C=CS(=O)(=O)[C@H]1C[C@@H](C(=O)OC)N[C@H]1c1ccccc1F (racemic) | 1320
C=CS(=O)(=O)c1ccccc1 [(ETHENYLSULFONYL)BENZENE] | 736

biological target: T2, Sortase A (Staphylococcus aureus) (UniProt Q9S446); assay: Inhibition of 6-His tagged Staphylococcus aureus recombinant sortase delta N24 expressed in Escherichia coli BL21 (DE3) at 5 mM
T2 sequence (whole entry): T1 sequence (Q9S446 whole entry)
How it was run: (§1)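 His6-SrtAΔN24 (1 μM) was pre-incubated with inhibitor for 30 min at 37°C in 300 mM Tris pH 7.5, 150 mM NaCl, 5 mM CaCl2, 0.1% CHAPS and 2% DMSO. The reaction was started with 2 mM Abz-LPETG-Dap(DNP)-NH2 plus 2 mM NH2-Gly5-OH, run 30 min at 37°C, and quenched with 1.2 M HCl. Substrate and product were separated by reverse-phase HPLC and read at 355 nm. Percent substrate conversion came from peak areas.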

Structure (SMILES) | inhibition [%] | Activity
COC(=O)[C@@H]1C[C@@H](C#N)[C@H](c2ccccc2)N1 (racemic) | 20 | 
COC(=O)[C@]1(C)C[C@@H](C#N)[C@H](c2ccc(Cl)cc2)N1 (racemic) |  | inactive
COC(=O)[C@@H]1C[C@@H](C#N)[C@H](c2cccc(F)c2)N1 (racemic) |  | inactive
COC(=O)[C@]1(C)C[C@@H](C#N)[C@H](c2ccccc2Cl)N1 (racemic) |  | inactive
COC(=O)[C@]1(C)C[C@H](C#N)[C@H](c2ccccc2C)N1C (racemic) |  | inactive
COC(=O)[C@@H]1C[C@H](C#N)[C@H](c2ccccc2)N1 (racemic) |  | inactive
COC(=O)[C@]1(C)C[C@H](C#N)[C@H](c2ccccc2C)N1 (racemic) |  | inactive
C=CS(=O)(=O)[C@H]1C[C@@H](C(=O)OC)N[C@H]1c1cccc(F)c1 (racemic) |  | Active
COC(=O)[C@@H]1C[C@H](C#N)[C@H](c2cccc(F)c2F)N1 (racemic) |  | inactive
COC(=O)[C@@H]1C[C@H](C#N)[C@H](c2cccc(F)c2F)N1C (racemic) |  | inactive
COC(=O)[C@@H]1C[C@H](C#N)[C@H](c2ccccc2)N1C (racemic) |  | inactive
COC(=O)[C@]1(C)C[C@@H](C#N)[C@H](c2ccccc2C)N1 (racemic) |  | inactive
COC(=O)[C@]1(C)C[C@H](C#N)[C@H](c2ccc(Cl)cc2)N1 (racemic) |  | inactive
COC(=O)[C@@H]1C[C@@H](C#N)[C@H](c2ccccc2F)N1 (racemic) | 20 | 
COC(=O)[C@]1(C)C[C@H](C#N)[C@H](c2ccccc2Cl)N1 (racemic) |  | inactive
COC(=O)[C@@H]1C[C@@H](C#N)[C@H](c2cccc(F)c2F)N1 (racemic) |  | inactive
COC(=O)[C@@H]1C[C@@H](C#N)[C@H](c2cccc(Cl)c2)N1 (racemic) |  | inactive
Cc1cn(C[C@@H]2C[C@H](C#N)[C@H](c3ccccc3)N2C)c(=O)[nH]c1=O (racemic) |  | inactive
COC(=O)[C@@H]1C[C@H](C#N)[C@H](c2cccc(Cl)c2)N1 (racemic) | 20 | 
COC(=O)[C@@H]1C[C@H](C#N)[C@H](c2ccccc2F)N1C (racemic) | 20 | 
COC(=O)[C@@H]1C[C@H](C#N)[C@H](c2ccccc2F)N1 (racemic) | 20 | 
COC(=O)[C@]1(C)C[C@H](C#N)[C@H](c2ccccc2Cl)N1C (racemic) | 20 | 
COC(=O)[C@@H]1C[C@H](C#N)[C@H](c2cccc(F)c2)N1 (racemic) |  | inactive
C=CS(=O)(=O)[C@H]1C[C@@H](C(=O)OC)N[C@H]1c1ccccc1 (racemic) |  | Active
C=CS(=O)(=O)[C@H]1C[C@@H](C(=O)OC)N[C@H]1c1ccccc1F (racemic) |  | Active

biological target: T2, Sortase A (Staphylococcus aureus); assay: Inhibition of 6-His tagged Staphylococcus aureus recombinant sortase delta N24 expressed in Escherichia coli BL21 (DE3) at 1 mM; how it was run: as §1

Structure (SMILES) | inhibition [%]
Cc1cn(C[C@@H]2C[C@H](C#N)[C@H](c3ccccc3)N2C)c(=O)[nH]c1=O (racemic) | 6
